{
  "source": "ChEMBL document CHEMBL1140948",
  "about": "“Malaria-infected mice are cured by a single oral dose of new dimeric trioxane sulfones which are also selectively and powerfully cytotoxic to cancer cells” (J Med Chem, 2009)",
  "key": {"[1]": {"test": "Partition coefficient, log P of the compound", "assay_type": "physicochemical", "details": "octanol/water"}, "[2]": {"test": "Cytotoxicity against human Hs888Lu cells after 72 hrs by SRB assay", "assay_type": "cell-based", "procedure,_shortened": "(§1)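 Non-cancerous immortalized fibroblasts grown in DMEM with 10% FBS and 1% pen/strep at 37 °C, 5% CO2, allowed ≥5 h to attach. Dosed over a concentration range for 72 hr. IC50 by logistic curve fitting, at least three experiments ± SEM.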"}, "HL-60": {"system": "HL-60", "test": "Cytotoxicity against human HL60 cells after 72 hrs by MTS assay", "assay_type": "functional, cell-based", "details": "HL-60, 72 h", "procedure,_shortened": "(§2)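 Exposed to a range of compound concentrations for 72 hr. Viability by MTS/PMS, absorbance at 490 nm. IC50 from logistic dose-response fits, mean of at least three experiments ± SEM.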"}, "SK-MEL-5": {"system": "SK-MEL-5", "test": "Cytotoxicity against human SK-MEL-5 cells after 72 hrs by SRB assay", "assay_type": "functional, cell-based", "details": "SK-MEL-5, 72 h", "procedure,_shortened": "(§3)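 Then 72 hr with a range of compound concentrations. Fixed overnight at 4 °C in 10% TCA, stained 30 min with 0.057% w/v sulforhodamine B in 1% acetic acid, dye solubilised in 10 mM Tris base, read at 510 nm.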"}, "MEF": {"system": "MEF", "test": "Cytotoxicity against mouse wild type MEF cells after 72 hrs by SRB assay", "assay_type": "cell-based", "procedure,_shortened": "as §1, with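 “hr. Biomass by SRB: TCA fixation overnight at 4 °C, 0.057% SRB stain for 30 min, Tris solubilisation, A510.” for “hr.”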"}, "HeLa": {"system": "HeLa", "test": "Cytotoxicity against human HeLa cells after 72 hrs by SRB assay", "assay_type": "functional, cell-based", "procedure,_shortened": "as §3"}, "Mus musculus [3]": {"system": "Mus musculus", "test": "Toxicity in Plasmodium berghei ANKA infected perorally dosed BALB/c mice (Mus musculus) assessed as induction of behavioral changes administered as single dose", "assay_type": "organism-based", "details": "in vivo, po", "procedure,_shortened": "(§4)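 Male 5-week-old mice of about 22 g, infected i.p. on day 0 with 2 × 10^7 P. berghei ANKA-parasitized erythrocytes. At 24 h they received one oral dose in 7:3 Tween 80:ethanol diluted with water, 5 mice per group. Animals were watched to day 30 for overt toxicity and behavioral change.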"}, "Mus musculus [4]": {"system": "Mus musculus", "test": "Toxicity in Plasmodium berghei ANKA infected BALB/c mice (Mus musculus) assessed as induction of adverse effects at 144 mg/kg, perorally administered as single dose", "assay_type": "organism-based", "parameters": "dose 144 mg/kg, route oral", "details": "in vivo, po", "procedure,_shortened": "as §4"}, "U-937": {"system": "U-937", "test": "Cytotoxicity against human U937 cells after 72 hrs by MTS assay", "assay_type": "functional, cell-based", "details": "U-937, 72 h", "procedure,_shortened": "as §2"}, "UACC-62": {"system": "UACC-62", "test": "Cytotoxicity against human UACC62 cells after 72 hrs by SRB assay", "assay_type": "functional, cell-based", "details": "UACC-62, 72 h", "procedure,_shortened": "as §3"}, "Plasmodium berghei [5]": {"system": "Plasmodium berghei", "test": "Antiplasmodial activity as survival in Plasmodium berghei ANKA infected BALB/c mice (Mus musculus) after single 13 mg/kg peroral dose", "assay_type": "functional", "details": "route oral"}, "Plasmodium berghei [6]": {"system": "Plasmodium berghei", "test": "Antiplasmodial activity as survival in Plasmodium berghei ANKA infected BALB/c mice (Mus musculus) at 30 mg/kg peroral dose", "assay_type": "functional", "details": "route oral"}, "Plasmodium berghei [7]": {"system": "Plasmodium berghei", "test": "Antiplasmodial activity as reduced parasitaemia in Plasmodium berghei ANKA infected BALB/c mice (Mus musculus) at 30 mg/kg peroral dose", "assay_type": "functional", "parameters": "scale not given: the % may be the effect or the level left", "details": "route oral"}},
  "data": [
    {"smiles": "CCN(CC)C(=O)OCc1ccc(S(=O)(=O)CC(C[C@H]2O[C@@H]3C[C@]4(C)CC[C@H]5[C@H](C)CC[C@@H]([C@H]2C)[C@@]35OO4)C[C@H]2O[C@@H]3C[C@]4(C)CC[C@H]5[C@H](C)CC[C@@H]([C@H]2C)[C@@]35OO4)cc1", "values": [
      {"measurement": "logP", "setting": "[1]; read-out: logP", "value": 8.3}
    ]},
    {"smiles": "C[C@H]1[C@@H](CC(C[C@H]2O[C@@H]3C[C@]4(C)CC[C@H]5[C@H](C)CC[C@@H]([C@H]2C)[C@@]35OO4)CS(=O)(=O)c2ccc(COC(=O)N(C)C)cc2)O[C@@H]2C[C@]3(C)CC[C@H]4[C@H](C)CC[C@@H]1[C@@]24OO3", "values": [
      {"measurement": "IC50", "setting": "[2]", "value": "> 50000", "unit": "nM"},
      {"measurement": "IC50", "setting": "HL-60", "value": 60, "unit": "nM"},
      {"measurement": "logP", "setting": "[1]; read-out: logP", "value": 7.6},
      {"measurement": "IC50", "setting": "SK-MEL-5", "value": 60, "unit": "nM"},
      {"measurement": "IC50", "setting": "MEF", "value": "> 50000", "unit": "nM"},
      {"measurement": "IC50", "setting": "HeLa", "value": 110, "unit": "nM"},
      {"measurement": "Activity", "setting": "Mus musculus [3]", "value": "Non-toxic"},
      {"measurement": "Activity", "setting": "Mus musculus [4]", "value": "Non-toxic"},
      {"measurement": "IC50", "setting": "U-937", "value": 280, "unit": "nM"},
      {"measurement": "IC50", "setting": "UACC-62", "value": 40, "unit": "nM"}
    ]},
    {"smiles": "CCOP(=O)(OCC)OCc1ccc(S(=O)(=O)CC(C[C@H]2O[C@@H]3C[C@]4(C)CC[C@H]5[C@H](C)CC[C@@H]([C@H]2C)[C@@]35OO4)C[C@H]2O[C@@H]3C[C@]4(C)CC[C@H]5[C@H](C)CC[C@@H]([C@H]2C)[C@@]35OO4)cc1", "values": [
      {"measurement": "logP", "setting": "[1]; read-out: logP", "value": 8.8}
    ]},
    {"smiles": "C[C@H]1[C@@H](CC(C[C@H]2O[C@@H]3C[C@]4(C)CC[C@H]5[C@H](C)CC[C@@H]([C@H]2C)[C@@]35OO4)CS(=O)(=O)CCCCCCO)O[C@@H]2C[C@]3(C)CC[C@H]4[C@H](C)CC[C@@H]1[C@@]24OO3", "values": [
      {"measurement": "logP", "setting": "[1]", "value": 9.5}
    ]},
    {"smiles": "C[C@H]1[C@@H](CC(C[C@H]2O[C@@H]3C[C@]4(C)CC[C@H]5[C@H](C)CC[C@@H]([C@H]2C)[C@@]35OO4)CS(=O)(=O)c2ccc(CO)cc2)O[C@@H]2C[C@]3(C)CC[C@H]4[C@H](C)CC[C@@H]1[C@@]24OO3", "values": [
      {"measurement": "IC50", "setting": "[2]", "value": "> 50000", "unit": "nM"},
      {"measurement": "IC50", "setting": "HL-60", "value": 130, "unit": "nM"},
      {"measurement": "logP", "setting": "[1]; read-out: logP", "value": 7},
      {"measurement": "IC50", "setting": "SK-MEL-5", "value": 140, "unit": "nM"},
      {"measurement": "IC50", "setting": "MEF", "value": "> 50000", "unit": "nM"},
      {"measurement": "IC50", "setting": "HeLa", "value": 1100, "unit": "nM"},
      {"measurement": "IC50", "setting": "U-937", "value": 280, "unit": "nM"},
      {"measurement": "IC50", "setting": "UACC-62", "value": 30, "unit": "nM"}
    ]},
    {"smiles": "C[C@H]1[C@@H](CC(C[C@H]2O[C@@H]3C[C@]4(C)CC[C@H]5[C@H](C)CC[C@@H]([C@H]2C)[C@@]35OO4)CS(=O)(=O)Cc2ccc(F)cc2)O[C@@H]2C[C@]3(C)CC[C@H]4[C@H](C)CC[C@@H]1[C@@]24OO3", "values": [
      {"measurement": "logP", "setting": "[1]; read-out: logP", "value": 7.8}
    ]},
    {"smiles": "COc1cccc2c1C(=O)c1c(O)c3c(c(O)c1C2=O)C[C@@](O)(C(=O)CO)C[C@@H]3O[C@H]1C[C@H](N)[C@H](O)[C@H](C)O1", "note": "[DOXORUBICIN]", "values": [
      {"measurement": "IC50", "setting": "MEF", "value": 3400, "unit": "nM"}
    ]},
    {"smiles": "Cl.OC(c1cc(C(F)(F)F)nc2c(C(F)(F)F)cccc12)C1CCCCN1", "note": "(configuration not stated) [MEFLOQUINE HYDROCHLORIDE]", "values": [
      {"measurement": "Survival", "setting": "Plasmodium berghei [5]", "value": 11, "unit": "days"}
    ]},
    {"smiles": "CC(C)(N)CNC(=O)C[C@H]1CC[C@]2(CC1)OO[C@]1(O2)C2CC3CC(C2)CC1C3", "note": "[OZ277]", "values": [
      {"measurement": "Survival", "setting": "Plasmodium berghei [6]", "value": 10.7, "unit": "days"},
      {"measurement": "Activity", "setting": "Plasmodium berghei [7]", "value": 99.95, "unit": "%"}
    ]},
    {"smiles": "C[C@H]1[C@H](OC(=O)CCC(=O)[O-])O[C@@H]2O[C@@]3(C)CC[C@H]4[C@H](C)CC[C@@H]1[C@@]24OO3.[Na+]", "note": "[SODIUM ARESUNATE]", "values": [
      {"measurement": "Survival", "setting": "Plasmodium berghei [6]", "value": 7.6, "unit": "days"}
    ]}
  ]
}
